{"source": "ChEMBL document CHEMBL1127726", "about": "“Substituted 1,3-dipropylxanthines as irreversible antagonists of A1 adenosine receptors” (J Med Chem, 1994)", "key": {"Adenosine receptor A1": {"target": "Adenosine receptor A1", "experiment": "Specific binding of [3H]CPX to the A1-adenosine receptor"}, "[1]": {"target": "T1, Adenosine A2 receptor (Rattus norvegicus) (UniProt P29276+P30543)", "experiment": "Loss of [3H]NECA binding to A2 adenosine receptor at 50 uM", "assay_type": "protein assay", "in_short": "(§1)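 PC12 monolayers, 1 day preconfluent, were exposed to xanthine in HBSS for 2 h at 37 °C, then washed 7 times (3 min each) in ligand-free HBSS. Membranes in Tris-Mg pH 7.4 were bound 2 h at room temperature with 1–10 nM [3H]NECA plus adenosine deaminase; 10 μM NECA defined nonspecific binding. Triplicate; Scatchard Bmax compared with control.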"}, "Adenosine A2 receptor [2]": {"target": "T2, Adenosine A2 receptor (Rattus norvegicus, UniProt P29276+P30543)", "experiment": "Binding of [3H]NECA to A2 adenosine receptor (post-Xanthine)", "assay_type": "protein assay"}, "[3]": {"target": "T3, Adenosine receptor A1 (Homo sapiens) (UniProt P30542)", "T3 sequence (whole entry)": "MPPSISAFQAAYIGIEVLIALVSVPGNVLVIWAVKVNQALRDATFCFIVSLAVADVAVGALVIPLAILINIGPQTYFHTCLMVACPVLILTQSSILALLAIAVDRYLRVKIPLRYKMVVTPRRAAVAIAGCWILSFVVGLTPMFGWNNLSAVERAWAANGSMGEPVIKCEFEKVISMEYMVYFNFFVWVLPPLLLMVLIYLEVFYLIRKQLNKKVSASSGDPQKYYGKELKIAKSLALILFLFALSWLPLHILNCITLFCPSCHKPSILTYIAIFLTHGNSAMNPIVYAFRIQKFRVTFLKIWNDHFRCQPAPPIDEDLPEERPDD", "experiment": "Percentage loss of [3H]- CPX binding in cells pretreated with a xanthine derivative at 50 uM", "in_short": "(§2)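 DDT1 MF-2 monolayers, 1 day preconfluent, were exposed to xanthine in HBSS for 2 h at 37 °C, then washed 5 times (3 min each) in ligand-free HBSS. Membranes in 50 mM Tris-HCl pH 7.4 with 5 mM MgCl2 were incubated 2 h at room temperature with 0.06–4 nM [3H]CPX; 10 μM N6-cyclopentyladenosine defined nonspecific binding. Triplicate; Scatchard Bmax versus control.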"}, "[4]": {"target": "T3, Adenosine receptor A1 (Homo sapiens)", "experiment": "Percent loss of [3H]CPX binding to A1 adenosine receptor of DDT1 MF-2 (DDT) cells 10 uM", "in_short": "as §2"}, "Adenosine A2 receptor [5]": {"target": "T2, Adenosine A2 receptor", "experiment": "Inhibition of [3H]NECA binding to A2 adenosine receptor of PC12 cell membranes", "details": "pc-12"}, "[6]": {"test_system": "Adenosine receptor A1 (Mesocricetus auratus)", "experiment": "Loss of specific binding of [3H]CPX to the A1-adenosine receptor of DDT1 MF-2 (DDT) cells at a concentration of 10 uM"}, "[7]": {"test_system": "Adenosine receptor A1 (Mesocricetus auratus)", "experiment": "Loss of [3H]CPX binding to A1 adenosine receptor of DDT1 MF-2 (DDT) cells at 10 uM"}, "[8]": {"test_system": "Adenosine receptor A1 (Mesocricetus auratus)", "experiment": "Loss of specific binding of [3H]CPX to the A1-adenosine receptor of DDT1 MF-2 (DDT) cells at a concentration of 1 uM"}, "[9]": {"target": "T3, Adenosine receptor A1 (Homo sapiens)", "experiment": "Loss of [3H]CPX binding to A1 adenosine receptor of DDT1 MF-2 (DDT) cells at 0.05 uM", "in_short": "as §2"}, "[10]": {"target": "T3, Adenosine receptor A1 (Homo sapiens)", "experiment": "Loss of [3H]CPX binding to A1 adenosine receptor of DDT1 MF-2 (DDT) cells at 0.01 uM", "in_short": "as §2"}, "Adenosine A2 receptor [11]": {"target": "T2, Adenosine A2 receptor", "experiment": "Binding of [3H]NECA to A2 adenosine receptor of PC12 cell membranes", "details": "pc-12", "in_short": "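PC12 cell membranes (0.1–0.2 mg protein) were incubated 2 h at room temperature in 50 mM Tris-HCl pH 7.4 with 5 mM MgCl2, 1 nM [3H]NECA, adenosine deaminase 2 units/mL, and 7–10 xanthine concentrations. Nonspecific binding was set with 10 μM NECA. Bound ligand was separated by filtration and counted by scintillation. Run in triplicate; IC50 from Hill plots.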"}, "[12]": {"target": "T3, Adenosine receptor A1 (Homo sapiens)", "experiment": "Loss of [3H]CPX binding to A1 adenosine receptor of DDT1 MF-2 (DDT) cells at 0.1 uM", "in_short": "as §2"}, "[13]": {"target": "T1, Adenosine A2 receptor (Rattus norvegicus)", "experiment": "Inhibition of [3H]NECA binding to A2 adenosine receptor of PC12 cell membranes at 50 uM", "details": "PC-12", "in_short": "as §1"}}, "data": [{"smiles": "CCCn1c(=O)c2[nH]c(C3CCCC3)nc2n(CC(C)OC(=O)CBr)c1=O", "note": "(centres undefined)", "values": [{"measurement": "Kd", "setting": "Adenosine receptor A1", "result": 1.1, "unit": "nM"}]}, {"smiles": "CCCn1c(=O)c2nc(CNC(=O)c3cccc(S(=O)(=O)F)c3)[nH]c2n(CCC)c1=O", "values": [{"measurement": "Loss", "setting": "[1]", "result": 0, "unit": "%"}, {"measurement": "Kd", "setting": "Adenosine A2 receptor [2]", "result": 40, "unit": "nM"}, {"measurement": "Loss", "setting": "[3]", "result": 58, "unit": "%"}, {"measurement": "Loss", "setting": "[4]", "result": 38, "unit": "%"}, {"measurement": "IC50", "setting": "Adenosine A2 receptor [5]", "result": 45000, "unit": "nM"}]}, {"smiles": "CCCn1c(=O)c2[nH]c(CCCNC(=O)c3cccc(S(=O)(=O)F)c3)nc2n(CCC)c1=O", "values": [{"measurement": "Kd", "setting": "Adenosine receptor A1", "result": 0.86, "unit": "nM"}]}, {"smiles": "CCCn1c(=O)c2nc(NC(=O)c3cccc(S(=O)(=O)F)c3)[nH]c2n(CCC)c1=O", "values": [{"measurement": "Loss", "setting": "[6]", "result": 54, "unit": "%"}]}, {"smiles": "O=C(OCCCn1c(=O)c2nc(C3CCCC3)[nH]c2n(CCCOC(=O)c2ccc(S(=O)(=O)F)cc2)c1=O)c1ccc(S(=O)(=O)F)cc1", "values": [{"measurement": "Loss", "setting": "[6]", "result": 50, "unit": "%"}]}, {"smiles": "CCCn1c(=O)c2nc(CNC(=O)CBr)[nH]c2n(CCC)c1=O", "values": [{"measurement": "Loss", "setting": "[6]", "result": 17, "unit": "%"}]}, {"smiles": "CCCn1c(=O)c2nc(CCCCCN3C(=O)C=CC3=O)[nH]c2n(CCC)c1=O", "values": [{"measurement": "Loss", "setting": "[6]", "result": 16, "unit": "%"}]}, {"smiles": "CCCn1c(=O)c2nc(CNC(=O)c3ccccc3)[nH]c2n(CCC)c1=O", "values": [{"measurement": "Loss", "setting": "[7]", "result": 0, "unit": "%"}]}, {"smiles": "CCCn1c(=O)c2nc(CCCNC(=O)c3cccc(S(=O)(=O)F)c3)[nH]c2n(CCC)c1=O", "values": [{"measurement": "Loss", "setting": "[6]", "result": 30, "unit": "%"}]}, {"smiles": "CCCn1c(=O)c2nc(C3CCCC3)[nH]c2n(CCCOC(=O)c2cccc(S(=O)(=O)F)c2)c1=O", "values": [{"measurement": "Loss", "setting": "[8]", "result": 11, "unit": "%"}]}, {"smiles": "CCCn1c(=O)c2nc(C3CCC(OC(=O)c4ccc(S(=O)(=O)F)cc4)C3)[nH]c2n(CCC)c1=O", "note": "(centres undefined)", "values": [{"measurement": "Loss", "setting": "[8]", "result": 16, "unit": "%"}]}, {"smiles": "CCCn1c(=O)c2nc(-c3ccc(Cl)c([N+](=O)[O-])c3)[nH]c2n(CCC)c1=O", "values": [{"measurement": "Loss", "setting": "[6]", "result": 0, "unit": "%"}]}, {"smiles": "CCCn1c(=O)c2nc(CCNC(=O)c3ccc(S(=O)(=O)F)cc3)[nH]c2n(CCC)c1=O", "values": [{"measurement": "Kd", "setting": "Adenosine receptor A1", "result": 0.74, "unit": "nM"}, {"measurement": "Loss", "setting": "[6]", "result": 72, "unit": "%"}]}, {"smiles": "O=C(OCCCn1c(=O)c2[nH]c(C3CCCC3)nc2n(CCCOC(=O)c2ccc(S(=O)(=O)F)cc2)c1=O)c1ccc(S(=O)(=O)F)cc1", "values": [{"measurement": "Kd", "setting": "Adenosine receptor A1", "result": 0.82, "unit": "nM"}]}, {"smiles": "CCCn1c(=O)c2nc(C3CCCC3)[nH]c2n(CCCOC(=O)c2ccc(S(=O)(=O)F)cc2)c1=O", "values": [{"measurement": "Loss", "setting": "[9]", "result": 74, "unit": "%"}, {"measurement": "Loss", "setting": "[10]", "result": 60, "unit": "%"}, {"measurement": "Kd", "setting": "Adenosine A2 receptor [2]", "result": 53, "unit": "nM"}, {"measurement": "IC50", "setting": "Adenosine A2 receptor [5]", "result": 9000, "unit": "nM"}]}, {"smiles": "CCCn1c(=O)c2nc(C3CCCC3)[nH]c2n(CC(C)OC(=O)CBr)c1=O", "note": "(centres undefined)", "values": [{"measurement": "Loss", "setting": "[8]", "result": 0, "unit": "%"}]}, {"smiles": "CCCn1c(=O)c2nc(CCNC(=O)CBr)[nH]c2n(CCC)c1=O", "values": [{"measurement": "Loss", "setting": "[6]", "result": 28, "unit": "%"}]}, {"smiles": "CCCn1c(=O)c2nc(CCCNC(=O)c3ccc(S(=O)(=O)F)cc3)[nH]c2n(CCC)c1=O", "values": [{"measurement": "Loss", "setting": "[1]", "result": 0, "unit": "%"}, {"measurement": "Kd", "setting": "Adenosine A2 receptor [2]", "result": 43, "unit": "nM"}, {"measurement": "IC50", "setting": "Adenosine A2 receptor [5]", "result": 26000, "unit": "nM"}]}, {"smiles": "CCCn1c(=O)c2[nH]c(NC(=O)c3cccc(S(=O)(=O)F)c3)nc2n(CCC)c1=O", "values": [{"measurement": "Kd", "setting": "Adenosine receptor A1", "result": 0.79, "unit": "nM"}]}, {"smiles": "CCCn1c(=O)c2nc(CNC(=O)c3ccc(S(=O)(=O)F)cc3)[nH]c2n(CCC)c1=O", "values": [{"measurement": "Kd", "setting": "Adenosine A2 receptor [2]", "result": 51, "unit": "nM"}, {"measurement": "IC50", "setting": "Adenosine A2 receptor [11]", "result": 49000, "unit": "nM"}, {"measurement": "Loss", "setting": "[6]", "result": 85, "unit": "%"}, {"measurement": "Loss", "setting": "[8]", "result": 72, "unit": "%"}, {"measurement": "Loss", "setting": "[12]", "result": 25, "unit": "%"}, {"measurement": "Loss", "setting": "[13]", "result": 0, "unit": "%"}]}, {"smiles": "CCCn1c(=O)n(CCCOC(=O)c2ccc(S(=O)(=O)F)cc2)c(=O)c2[nH]c(C3CCCC3)nc21", "values": [{"measurement": "IC50", "setting": "Adenosine A2 receptor [5]", "result": "> 100000", "unit": "nM"}]}, {"smiles": "CCCn1c(=O)c2nc(CCCCCNC(=O)CBr)[nH]c2n(CCC)c1=O", "values": [{"measurement": "Loss", "setting": "[6]", "result": 7, "unit": "%"}]}, {"smiles": "CCCn1c(=O)c2nc(NC(=O)c3ccc(S(=O)(=O)F)cc3)[nH]c2n(CCC)c1=O", "values": [{"measurement": "Kd", "setting": "Adenosine receptor A1", "result": 1.1, "unit": "nM"}, {"measurement": "Loss", "setting": "[6]", "result": 88, "unit": "%"}]}]}
